Results from ChEMBL document CHEMBL1155362, “Synthesis, characterization and derivatization of some novel types of mono- and bis-imidazolidineiminothiones and imidazolidineiminodithiones with antitumor, antiviral, antibacterial and antifungal activities--part I” (Eur J Med Chem, 2009).
Converted amounts (≈) assume the structure as drawn. The source made the active and inactive calls. The rule behind the calls is not given here.

Key:
Candida albicans [1] = assay: Antifungal activity against Candida albicans IMRU 3669 at 5 mg/ml by agar disk diffusion assay; type: functional; conditions: Candida albicans, IMRU 3669; read-out: DIZ
Procedure, shortened: (§1)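 Fungi maintained on Czapek's Dox agar; agar well diffusion with 1 cm wells and […] of each concentration (1, 2.5, 5 mg/mL) in DMF; inhibition zone diameter measured.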

Hepatovirus A [2] = assay: Antiviral activity against HAV infected african green monkey Vero cells at 10^-2 dilution of 5 mg/ml by plaque formation assay; type: functional
Procedure, shortened: (§2)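 Compound dilutions prepared from a 5 mg/mL DMSO stock, using the maximum non-toxic dilution for Vero cells over 3 days; 0.1 mL virus (10³) mixed with 0.1 mL compound for 1 h at room temperature; mixture inoculated onto washed Vero monolayers in 12-well plates and adsorbed at 37 °C; 2× MEM/agarose overlay applied; read-out % reduction in plaque count versus untreated virus control.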

Human alphaherpesvirus 1 [3] = assay: Antiviral activity against HSV1 infected african green monkey Vero cells at 10^-2 dilution of 5 mg/ml by plaque formation assay; type: functional; procedure, shortened: as §2
Coxsackievirus B4 [4] = assay: Antiviral activity against Coxsackievirus B4 infected african green monkey Vero cells at 10^-2 dilution of 5 mg/ml by plaque formation assay; type: functional; procedure, shortened: as §2
Escherichia coli = assay: Antibacterial activity against Escherichia coli NCTC 10416 at 5 mg/ml by agar disk diffusion assay; type: functional; conditions: read-out: DIZ
Salmonella typhi [5] = assay: Antibacterial activity against Salmonella typhi NCIMB 9331 at 5 mg/ml by agar disk diffusion assay; type: functional, Salmonella enterica subsp. enterica serovar Typhi; conditions: Salmonella enterica, read-out: DIZ
Bacillus subtilis [6] = assay: Antibacterial activity against Bacillus subtilis NCTC 1040 at 5 mg/ml by agar disk diffusion assay; type: functional; conditions: read-out: DIZ
Staphylococcus aureus [7] = assay: Antibacterial activity against Staphylococcus aureus NCTC 7447 at 5 mg/ml by agar disk diffusion assay; type: functional; conditions: read-out: DIZ
Bacillus subtilis [8] = assay: Antibacterial activity against Bacillus subtilis NCIB 3610 at 5 mg/ml by agar disk diffusion assay; type: functional; conditions: Bacillus subtilis, NCIB 3610; read-out: DIZ
Candida albicans [9] = assay: Antifungal activity against Candida albicans IMRU 3669 at 1 mg/ml by agar disk diffusion assay; type: functional; conditions: read-out: DIZ; procedure, shortened: as §1
Candida albicans [10] = assay: Antifungal activity against Candida albicans IMRU 3669 at 2.5 mg/ml by agar disk diffusion assay; type: functional; conditions: read-out: DIZ; procedure, shortened: as §1
Aspergillus niger [11] = assay: Antifungal activity against Aspergillus niger Ferm-BAM C-21 at 5 mg/ml by agar disk diffusion assay; type: functional; conditions: read-out: DIZ; procedure, shortened: as §1
Aspergillus niger [12] = assay: Antifungal activity against Aspergillus niger Ferm-BAM C-21 at 2.5 mg/ml by agar disk diffusion assay; type: functional; conditions: read-out: DIZ; procedure, shortened: as §1
Aspergillus niger [13] = assay: Antifungal activity against Aspergillus niger Ferm-BAM C-21 at 1 mg/ml by agar disk diffusion assay; type: functional; conditions: read-out: DIZ; procedure, shortened: as §1
Bacillus subtilis [14] = assay: Antimicrobial activity against Bacillus subtilis NCTC 1040 by macrotube dilution assay; type: functional
Staphylococcus aureus [15] = assay: Antimicrobial activity against Staphylococcus aureus NCTC 7447 by macrotube dilution assay; type: functional
Klebsiella pneumoniae = assay: Antimicrobial activity against Klebsiella pneumoniae NCIMB 9111 by macrotube dilution assay; type: functional
Salmonella typhi [16] = assay: Antimicrobial activity against Salmonella typhi NCIMB 9331 by macrotube dilution assay; type: functional, Salmonella enterica subsp. enterica serovar Typhi; conditions: Salmonella enterica
Candida albicans [17] = assay: Antifungal activity against Candida albicans IMRU 3669 by macrotube dilution assay; type: functional
Procedure, shortened: (§3)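 Macrotube twofold dilution per NCCLS/CLSI guidelines for fungi; 2 mg compound in 2.0 mL DMF, serially diluted across 14 tubes of Czapek's Dox medium, with a control tube; inoculum added to halve the concentration; 30 °C for 72 h; MIC is the lowest concentration without visible growth.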

Aspergillus niger [18] = assay: Antifungal activity against Aspergillus niger Ferm-BAM C-21 by macrotube dilution assay; type: functional; procedure, shortened: as §3
[19] = Antitumor activity against mouse EAC cells assessed as inhibition of cell viability at 100 ug/ml after 2 hrs by trypan blue exclusion assay; type: functional; conditions: Ehrlich
Procedure, shortened: (§4)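 EAC cells aspirated from ascitic fluid of inoculated mice and diluted in saline; 0.1 mL cell suspension, 0.8 mL RPMI 1640 and 0.1 mL compound (25, 50 or 100) incubated 2 h at 37 °C; non-viable cells counted by trypan blue exclusion; % non-viable = dead/total × 100.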

[20] = Antitumor activity against mouse EAC cells assessed as inhibition of cell viability at 50 ug/ml after 2 hrs by trypan blue exclusion assay; type: functional; conditions: Ehrlich; procedure, shortened: as §4
[21] = Antitumor activity against mouse EAC cells assessed as inhibition of cell viability at 25 ug/ml after 2 hrs by trypan blue exclusion assay; type: functional; conditions: Ehrlich; procedure, shortened: as §4
U-251 [22] = assay: Cytotoxicity against human U251 cells assessed as surviving fraction after 48 hrs by SRB assay; type: functional, cell-based; conditions: Homo sapiens, U-251, 48 h; read-out: IC50
Procedure, shortened: (§5)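 Cells seeded at 10⁴ cells/well and left 24 h to attach, then exposed to […] in triplicate wells per dose. Incubation 48 h, 37 °C, 5% CO₂. Cells fixed and stained with sulforhodamine B, excess dye removed with acetic acid, bound dye taken up in Tris EDTA and read on an ELISA reader. Surviving fraction plotted against concentration.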

HepG2 = assay: Cytotoxicity against human HepG2 cells assessed as surviving fraction after 48 hrs by SRB assay; type: functional, cell-based; conditions: hepg2; procedure, shortened: as §5
MCF7 [23] = assay: Cytotoxicity against human MCF7 cells assessed as surviving fraction after 48 hrs by SRB assay; type: functional, cell-based; conditions: Homo sapiens, MCF7, 48 h; read-out: IC50; procedure, shortened: as §5
HeLa = assay: Cytotoxicity against human HeLa cells assessed as surviving fraction after 48 hrs by SRB assay; type: functional, cell-based; conditions: Homo sapiens, HeLa, 48 h; read-out: IC50; procedure, shortened: as §5
HCT-116 [24] = assay: Cytotoxicity against human HCT116 cells assessed as surviving fraction after 48 hrs by SRB assay; type: functional, cell-based; conditions: Homo sapiens, HCT-116, 48 h; read-out: IC50; procedure, shortened: as §5
U-251 [25] = assay: Cytotoxicity against human U251 cells assessed as reduction in surviving fraction at 1 ug/ml after 48 hrs by SRB assay; type: functional, cell-based; procedure, shortened: as §5
U-251 [26] = assay: Cytotoxicity against human U251 cells assessed as reduction in surviving fraction at 2.5 ug/ml after 48 hrs by SRB assay; type: functional, cell-based; procedure, shortened: as §5
U-251 [27] = assay: Cytotoxicity against human U251 cells assessed as reduction in surviving fraction at 5.0 ug/ml after 48 hrs by SRB assay; type: functional, cell-based; procedure, shortened: as §5
U-251 [28] = assay: Cytotoxicity against human U251 cells assessed as reduction in surviving fraction at 10.0 ug/ml after 48 hrs by SRB assay; type: functional, cell-based; procedure, shortened: as §5
MCF7 [29] = assay: Cytotoxicity against human MCF7 cells assessed as reduction in surviving fraction at 1 ug/ml after 48 hrs by SRB assay; type: functional, cell-based; procedure, shortened: as §5
MCF7 [30] = assay: Cytotoxicity against human MCF7 cells assessed as reduction in surviving fraction at 2.5 ug/ml after 48 hrs by SRB assay; type: functional, cell-based; procedure, shortened: as §5
MCF7 [31] = assay: Cytotoxicity against human MCF7 cells assessed as reduction in surviving fraction at 5.0 ug/ml after 48 hrs by SRB assay; type: functional, cell-based; procedure, shortened: as §5
MCF7 [32] = assay: Cytotoxicity against human MCF7 cells assessed as reduction in surviving fraction at 10.0 ug/ml after 48 hrs by SRB assay; type: functional, cell-based; procedure, shortened: as §5
HCT-116 [33] = assay: Cytotoxicity against human HCT116 cells assessed as reduction in surviving fraction at 1 ug/ml after 48 hrs by SRB assay; type: functional, cell-based
Procedure, shortened: (§6)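 HCT116 cells seeded at 10⁴ per well and allowed to attach for 24 h; exposed to 0, 1, 2.5, 5 or 10 in triplicate for 48 h at 37 °C in 5% CO₂; fixed and stained with sulforhodamine B; bound dye recovered in Tris EDTA and read on an ELISA reader; surviving fraction plotted against concentration.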

HCT-116 [34] = assay: Cytotoxicity against human HCT116 cells assessed as reduction in surviving fraction at 2.5 ug/ml after 48 hrs by SRB assay; type: functional, cell-based; procedure, shortened: as §6
HCT-116 [35] = assay: Cytotoxicity against human HCT116 cells assessed as reduction in surviving fraction at 5.0 ug/ml after 48 hrs by SRB assay; type: functional, cell-based; procedure, shortened: as §6
HCT-116 [36] = assay: Cytotoxicity against human HCT116 cells assessed as reduction in surviving fraction at 10.0 ug/ml after 48 hrs by SRB assay; type: functional, cell-based; procedure, shortened: as §6
Hepatovirus A [37] = assay: Antiviral activity against Hepatitis A virus infected african green monkey Vero cells at 10^-4 dilution of 5 mg/ml by plaque formation assay; type: functional; procedure, shortened: as §2
Human alphaherpesvirus 1 [38] = assay: Antiviral activity against HSV1 infected african green monkey Vero cells at 10^-4 dilution of 5 mg/ml by plaque formation assay; type: functional; procedure, shortened: as §2
Coxsackievirus B4 [39] = assay: Antiviral activity against Coxsackievirus B4 infected african green monkey Vero cells at 10^-4 dilution of 5 mg/ml by plaque formation assay; type: functional, organism-based; procedure, shortened: as §2
Pseudomonas aeruginosa [40] = assay: Antibacterial activity against Pseudomonas aeruginosa NCIB 9016 at 1 mg/ml by agar disk diffusion assay; type: functional; conditions: Pseudomonas aeruginosa, NCIB 9016; read-out: DIZ
Pseudomonas aeruginosa [41] = assay: Antibacterial activity against Pseudomonas aeruginosa NCIB 9016 at 2.5 mg/ml by agar disk diffusion assay; type: functional; conditions: Pseudomonas aeruginosa, NCIB 9016; read-out: DIZ
Pseudomonas aeruginosa [42] = assay: Antibacterial activity against Pseudomonas aeruginosa NCIB 9016 at 5 mg/ml by agar disk diffusion assay; type: functional; conditions: Pseudomonas aeruginosa, NCIB 9016; read-out: DIZ
Bacillus subtilis [43] = assay: Antibacterial activity against Bacillus subtilis NCIB 3610 at 1 mg/ml by agar disk diffusion assay; type: functional; conditions: Bacillus subtilis, NCIB 3610; read-out: DIZ
Bacillus subtilis [44] = assay: Antibacterial activity against Bacillus subtilis NCIB 3610 at 2.5 mg/ml by agar disk diffusion assay; type: functional; conditions: Bacillus subtilis, NCIB 3610; read-out: DIZ

CCOc1ccc(N2C(=O)N(c3ccc4c(c3)Cc3ccccc3-4)C(=O)C2=S)cc1
zone of inhibition at 5000 µg/mL (Candida albicans [1]): 14.5 mm
Activity (Hepatovirus A [2]): 50%
Activity (Human alphaherpesvirus 1 [3]): 50%
Activity (Coxsackievirus B4 [4]): 60%
zone of inhibition at 5000 µg/mL (Escherichia coli): 19 mm
zone of inhibition at 5000 µg/mL (Salmonella typhi [5]): 17.5 mm
zone of inhibition at 5000 µg/mL (Bacillus subtilis [6]): 17 mm
zone of inhibition at 5000 µg/mL (Staphylococcus aureus [7]): 15.5 mm

N=C1C(=S)N(c2ccc(Br)cc2)C(=S)N1c1ccc(Br)cc1
zone of inhibition at 5000 µg/mL (Bacillus subtilis [8]): 32 mm
zone of inhibition at 5000 µg/mL (Candida albicans [1]): 23 mm
zone of inhibition at 1000 µg/mL (Candida albicans [9]): 18 mm
zone of inhibition at 2500 µg/mL (Candida albicans [10]): 20 mm
zone of inhibition at 5000 µg/mL (Aspergillus niger [11]): 20 mm
zone of inhibition at 2500 µg/mL (Aspergillus niger [12]): 18 mm
zone of inhibition at 1000 µg/mL (Aspergillus niger [13]): 15 mm
MIC (Bacillus subtilis [14]): 3.9 µg/mL (≈ 8.57 µM)
MIC (Staphylococcus aureus [15]): 15.6 µg/mL (≈ 34.3 µM)
MIC (Klebsiella pneumoniae): 7.8 µg/mL (≈ 17.1 µM)
MIC (Salmonella typhi [16]): 1.95 µg/mL (≈ 4.28 µM)
MIC (Candida albicans [17]): 1.95 µg/mL (≈ 4.28 µM)
MIC (Aspergillus niger [18]): 0.49 µg/mL (≈ 1.08 µM)
inhibition at 100 µg/mL [19]: 90%
inhibition at 50 µg/mL [20]: 70%
inhibition at 25 µg/mL [21]: 50%
IC50 (U-251 [22]): 1.28 µg/mL (≈ 2.81 µM)
IC50 (HepG2): Not Active
IC50 (MCF7 [23]): 3.09 µg/mL (≈ 6.79 µM)
IC50 (HeLa): 8.93 µg/mL (≈ 19.6 µM)
IC50 (HCT-116 [24]): 4.56 µg/mL (≈ 10 µM)
Activity (U-251 [25]): Active
Activity (U-251 [26]): Active
Activity (U-251 [27]): Active
Activity (U-251 [28]): Active
Activity (MCF7 [29]): Active
Activity (MCF7 [30]): Active
Activity (MCF7 [31]): Active
Activity (MCF7 [32]): Active
Activity (HCT-116 [33]): Active
Activity (HCT-116 [34]): Active
Activity (HCT-116 [35]): Active
Activity (HCT-116 [36]): Active
Activity (Hepatovirus A [37]): inactive
Activity (Human alphaherpesvirus 1 [38]): 50%
Activity (Coxsackievirus B4 [39]): inactive
zone of inhibition at 1000 µg/mL (Pseudomonas aeruginosa [40]): 18 mm
zone of inhibition at 2500 µg/mL (Pseudomonas aeruginosa [41]): 19 mm
zone of inhibition at 5000 µg/mL (Pseudomonas aeruginosa [42]): 21 mm
zone of inhibition at 1000 µg/mL (Bacillus subtilis [43]): 21 mm
zone of inhibition at 2500 µg/mL (Bacillus subtilis [44]): 25 mm
